PRMT1 FP inh: inhibitors of human PRMT1 | Q99873 | recombinant PRMT1, activity-based probe fluorescence polarization | inhibition, % at 2.79 µM | hit rate 1.3% among 370,000;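 active = inhibition above about 21% made by adding two undisclosed values, limit read from the data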
Target sequence (Q99873 whole entry, looked up): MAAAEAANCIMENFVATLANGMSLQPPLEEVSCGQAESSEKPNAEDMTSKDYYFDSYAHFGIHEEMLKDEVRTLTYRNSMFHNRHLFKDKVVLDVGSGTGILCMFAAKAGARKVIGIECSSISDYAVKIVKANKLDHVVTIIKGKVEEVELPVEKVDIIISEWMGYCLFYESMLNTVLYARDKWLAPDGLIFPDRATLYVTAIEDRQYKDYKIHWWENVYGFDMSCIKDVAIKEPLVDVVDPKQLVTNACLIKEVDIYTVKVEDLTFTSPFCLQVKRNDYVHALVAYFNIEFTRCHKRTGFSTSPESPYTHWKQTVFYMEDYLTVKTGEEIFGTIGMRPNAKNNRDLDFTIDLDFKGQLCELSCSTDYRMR
PAD4 inh: blocks human protein arginine deiminase 4. inhibition, % at 6.36 µM. recombinant PAD4, RCA probe fluorescence polarization. Q9UM07. hit rate 0.41% among 330,000;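 active = percent inhibition above a cutoff equal to the mean of all tested compounds plus 3 SD, cut at about 15% in these data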;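 note: 0% = PAD4 with RCA probe and DMSO and 100% = probe without PAD4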
TCR CD3 inh: blocks the human TCR-CD3 interaction; TAMRA-labeled TCR probe fluorescence, biochemical; hit rate 0.37% among 360,000; inhibition, % at 9.4 µM; AID 651800;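 note: recombinant mutant TCR 2C K166C tagged with TAMRA read by polarization; 0% = receptor in buffer alone and 100% = receptor with positive control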
HTRA1 inhibitor: HTRA1 (human) protease inhibition. inhibition, % at 5.96 µM. hit rate 0.5% among 340,000. Q92743. recombinant HTRA1, FP-rhodamine activity-based probe, fluorescence polarization; in the data active = inhibition above about 36%;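 note: 0% = enzyme with DMSO and 100% = wells lacking enzyme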
mABHD4 FP: ABHD4 (mouse) inhibition, primary FP screen | Q8VD66 | purified mABHD4, FP-Rh probe fluorescence polarization | inhibition, % at 8.92 µM | hit rate 0.54% among 370,000;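 active = inhibition exceeding the mean over every tested compound plus 3 SD, cut at about 30% in these data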;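 note: 0% = plate median of compound wells and 100% = S159A mutant with DMSO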
Target sequence (Q8VD66 whole entry, looked up): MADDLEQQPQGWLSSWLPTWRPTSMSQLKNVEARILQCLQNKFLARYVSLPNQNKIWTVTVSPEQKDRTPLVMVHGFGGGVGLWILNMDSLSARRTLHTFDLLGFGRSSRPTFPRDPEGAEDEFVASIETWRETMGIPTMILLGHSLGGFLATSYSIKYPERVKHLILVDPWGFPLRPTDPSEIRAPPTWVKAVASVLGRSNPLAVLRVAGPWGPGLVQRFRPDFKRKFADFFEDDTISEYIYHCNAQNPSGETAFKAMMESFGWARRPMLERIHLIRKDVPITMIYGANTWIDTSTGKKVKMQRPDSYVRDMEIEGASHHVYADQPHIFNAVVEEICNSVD
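Assay system: mouse ABHD4 enzyme, wild type / Also added: fluorescent activity-based probe FP-Rh / Doses: single nominal dose of 8.92 µM, 0.89% DMSO final / Timing: 45 min compound pre-incubation plus 60 min probe step, 25 °C / Signal: FP readout, ex 525 nm / em 598 nm / Control set: S159A mutant/DMSO as 100%, compound-well median as 0%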
SIAE inh: inhibitors of human sialic acid acetylesterase SIAE. hit rate 0.69% among 370,000. SIAE FP-Rh probe binding, fluorescence polarization. Q9HAT2. inhibition, % at 9.66 µM;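 active = inhibition above a cutoff: mean of compounds within the control limits plus 3 SD of those, cut at about 17% in these data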;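 note: 0% = plate median of compound wells and 100% = probe without SIAE protein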
PAD4 confirm: PAD4 (human) inhibition, confirmed; shares compounds with PAD4 inh; recombinant PAD4, RCA probe fluorescence polarization; inhibition, % at 6.36 µM; hit rate 28% among 1,200; AID 488796;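 active = mean inhibition across replicates above the hit cutoff set by the earlier primary screen, cut at about 15% in these data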;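 note: inhibitors block active-site labeling by the probe so polarization falls; 0% = PAD4 with probe and DMSO and 100% = probe without PAD4 enzyme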
HTRA1 conf: HTRA1 (human) inhibition, confirmation | shares compounds with HTRA1 inhibitor | inhibition, % at 5.96 µM | recombinant HTRA1, FP-rhodamine activity-based probe, fluorescence polarization | hit rate 66% among 1,600;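 active = mean inhibition over three repeats above a set limit taken from the earlier primary screen, cut at about 37% in these data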;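 note: 0% = HTRA1 with DMSO and 100% = wells lacking HTRA1; inhibitors block probe binding so polarization drops and inhibition rises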
BSA probe FL: interferes with TAMRA-BSA probe, flagging TCR-CD3 hits; TAMRA-labeled BSA probe fluorescence counterscreen; shares compounds with TCR CD3 inh; inhibition, % at 9.4 µM; AID 652035; hit rate 10% among 1,200; in the data active = inhibition above about 23%;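 note: 0% = buffer low control and 100% = reference high control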
TCR-CD3 conf: confirmation of human TCR-CD3 interaction inhibitors | inhibition, % at 9.4 µM | TAMRA-labeled TCR probe fluorescence binding assay | hit rate 48% among 1,200 | shares compounds with TCR CD3 inh
PRMT1 inh conf: PRMT1 (human) inhibition, FP confirmation; recombinant His-PRMT1, activity-based probe fluorescence polarization; hit rate 42% among 3,300; AID 687036; inhibition, % at 2.79 µM; shares compounds with PRMT1 FP inh;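 active = mean inhibition across replicates above the hit cutoff derived for the earlier primary screen, cut at about 22% in these data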
ABHD4 confirm: confirmation of mouse ABHD4 inhibitors | purified mABHD4, FP-Rh probe fluorescence polarization | inhibition, % at 8.92 µM | hit rate 55% among 1,800 | shares compounds with mABHD4 FP;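 active = mean inhibition across replicates above the hit cutoff set in the primary screen, cut at about 30% in these data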;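 note: 0% = wild-type ABHD4 with DMSO and 100% = catalytically dead S159A mutant with DMSO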
SIAE inh conf: confirmation of human SIAE inhibitors; hit rate 13% among 2,300; inhibition, % at 9.66 µM; shares compounds with SIAE inh; SIAE FP-Rh activity-based probe, fluorescence polarization;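 active = mean inhibition of the replicates above the hit cutoff set in the primary screen, cut at about 17% in these data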;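 note: 0% = SIAE with DMSO and probe and 100% = probe without SIAE; inhibitors lower polarization as more probe stays unbound to SIAE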
Numbers without * were called inactive; nt = no result given; + = active, no number; ! = not confirmed by another sample. In the library only some 2.9% were active in any assay of this set; here they are far more common. Cut-off read from the data, not from the text of the source, unless noted: active = inhibition above about 19%; inactive = the rest.

SMILES | PRMT1 FP inh | PAD4 inh | TCR CD3 inh | HTRA1 inhibitor | mABHD4 FP | SIAE inh | HTRA1 conf | others
Brc1ccc2c(c1)-n1nncc1CNC2 | -6 | nt | 8 | nt | -3 | -3 | nt
CN1CC=C2C(C#N)=C(N)C(C#N)(C#N)C(c3ccncc3)C2C1 (stereo unspecified) | nt | 27* | nt | 16 | nt | nt | nt | PAD4 confirm=7
CNc1ccc2oc(C[C@H]3O[C@@]4(CC[C@H]3C)O[C@H]([C@H](C)C(=O)c3ccc[nH]3)[C@H](C)C[C@H]4C)nc2c1C(=O)O | 26* | 57* | 0 | 35 | 30* | 11 | nt | PAD4 confirm=8;ABHD4 confirm=19
CCN(CC)c1ccc(N=Cc2c(O)n(Cc3ccco3)c(=O)[nH]c2=O)cc1 | 21 | 16* | 10 | 42* | 45* | 17 | 0 | PAD4 confirm=8;ABHD4 confirm=2
CC1Oc2cc3c(-c4c(O)cc(O)c5c(O)c6c(cc45)OC(C)C(C)C6=O)c(O)cc(O)c3c(O)c2C(=O)C1C (stereo unspecified) | nt | -7 | nt | 66* | nt | nt | 81*
CC(NC(=O)OCc1ccccc1)[P+](=O)O (stereo unspecified) | -2 | nt | nt | nt | 4 | 5 | nt
CNc1ccc2nc3ccccc3[n+](C)c2c1 | 21* | 108* | + | 115* | 119* | 108* | 101* | PAD4 confirm=92*;BSA probe FL=+;TCR-CD3 conf=184*;ABHD4 confirm=101*;SIAE inh conf=113*
O=C1NC(=O)N(c2ccccc2)C(=O)/C1=C/C=C/c1ccco1 | 15 | -3 | -3 | 2 | 2 | -9 | nt
COc1ccc(-n2c(/C=C/c3ccc(O)c(O)c3)nc3ccccc3c2=O)cc1 | -4 | -4 | 10 | 66* | 21 | 12 | 63*
CCN(CC)c1ccc(N=Cc2c(O)n(-c3cc(OC)ccc3OC)c(=O)[nH]c2=O)cc1 | 16 | 18* | 9 | 46* | 65* | 25* | 14 | PAD4 confirm=2;ABHD4 confirm=4;SIAE inh conf=5
OCCNc1c2c(nc3ccccc13)CCCC2 | 0 | -4 | -2 | 1 | 2 | 6 | nt
C=Cn1ccnc1P(=S)(c1nccn1C=C)c1nccn1C=C | 0 | -1 | 5 | 41* | 5 | 1 | 43*
CC(C)(C)c1ccc(O)c(N=Cc2c(O)ccc3ccccc23)c1 | 31* | -6 | 11 | 50* | 24 | 12 | 63*
Cc1cc(OC(=O)c2ccco2)c2c3c(c(=O)oc2c1)CCCC3 | -4 | -1 | 0 | 42* | -3 | -1 | 33
CCC(C)/C=C(C)/C=C/C1=CC2=C(Cl)C(=O)C(C)(OC(C)=O)C(=O)C2=CO1 (stereo unspecified) | nt | -2 | nt | 44* | nt | nt | 68*
C[n+]1c2ccccc2nc2ccc(NCCO)cc21 | 11 | 84* | 196* | 86* | 97* | 60* | 86* | BSA probe FL=177*;TCR-CD3 conf=139*;ABHD4 confirm=63*;SIAE inh conf=68*
O=C(NCCN1CCC2(CC1)C(=O)NCN2c1ccccc1)c1cccs1 | -2 | nt | 4 | nt | 2 | -1 | nt
CC[C@@H](CO)NC(=O)[C@@H]1C=C2c3cccc4c3c(cn4C)C[C@H]2N(C)C1 | 47*! | 22*! | 10 | 8 | 19 | 15 | nt | PAD4 confirm=1;PRMT1 inh conf=6
Cc1cc(OCC(=O)O)c2c3c(c(=O)oc2c1)CCCC3 | -1 | -2 | 6 | 4 | -2 | 3 | nt
CCC(CO)NC(=O)C1C=C2c3cccc4[nH]cc(c34)CC2N(C)C1 (stereo unspecified) | 15 | -3 | 7 | 16 | 19 | 7 | nt
NC(N)=N/N=C/c1ccc(N(c2ccccc2)c2ccccc2)cc1 | 0 | 2 | -4 | 46* | 42* | 22* | 60* | ABHD4 confirm=71*;SIAE inh conf=36*
CN1CC[C@@H]2CN[C@H](c3ccccc3)C[C@@H]21 | 3 | nt | 0 | nt | 5 | 2 | nt
CC(C)OC(=O)C1C(c2ccc(I)cc2)CC2CCC1N2C (stereo unspecified) | -4 | nt | 3 | nt | -2 | -4 | nt
CCCC(=O)N1c2ccc(Cl)cc2C(c2ccccc2)=NCC1C(=O)NC(C)(C)C (stereo unspecified) | -3 | nt | nt | nt | -1 | -4 | nt
CN(C)C1C(=O)C(C(N)=O)=C(O)C2(O)C(=O)C3=C(O)c4c(O)cccc4C(C)(O)C3C(O)C12 (stereo unspecified) | 49* | -3 | 25* | 56* | 67* | 12 | 8 | BSA probe FL=-1;TCR-CD3 conf=7;ABHD4 confirm=18
SMILES | PRMT1 FP inh | PAD4 inh | TCR CD3 inh | HTRA1 inhibitor | mABHD4 FP | SIAE inh | HTRA1 conf | others
O=C(N/N=C/c1c(O)n(Cc2ccc(F)cc2)c(=O)[nH]c1=O)c1ccccc1 | 2 | -3 | 11 | 10 | 10 | -3 | nt
NC(=O)c1ccc(N=Cc2c(O)n(Cc3ccco3)c(=O)[nH]c2=O)cc1 | 13 | -2 | 21* | -3 | -4 | -2 | nt | BSA probe FL=13;TCR-CD3 conf=26*
O=C(c1ccccc1)C(CN1CCCC1)c1ccccc1 (stereo unspecified) | 6 | 3 | -4 | 0 | -5 | 0 | nt
C=C(C=O)CC1CC(O)[C@]2(C)OC3CC4OC5C[C@]6(C)O[C@]7(C)CCC8OC9C[C@]%10(C)OC%11C(C)=CC(=O)OC%11CC%10OC9C[C@@H](C)C8OC7CC6O[C@]5(C)C/C=C\C4OC3CC2O1 (stereo partly specified) | -1 | nt | nt | nt | -6 | 3 | nt
C=C1C(=O)C(C)=C2C(=O)N3Cc4[nH]c5ccccc5c4CC3(C(=O)OC)C12 (stereo unspecified) | 11 | nt | nt | nt | -6 | -11 | nt
CN(C)c1ccc(C=C2C(=O)NC(=O)NC2=O)cc1 | 7 | nt | -3 | -1 | 1 | 1 | nt
COP(=O)(OC)C(C)NC(=O)OCc1ccccc1 (stereo unspecified) | 0 | nt | nt | nt | 11 | -4 | nt
O=C1CC(c2cccnc2)=NN1c1ccccc1 | 1 | 52* | 7 | 4 | 4 | 28* | nt | PAD4 confirm=2;SIAE inh conf=-7
CCN1C(=O)/C(=C/c2ccc3c(c2)CCN3CCCCl)C(=O)NC1=S | 11 | -5 | -33 | 18 | -11 | -17 | nt
O=C(O)CCl | 2 | nt | -2 | nt | 2 | 1 | nt
CCCN1CCc2cccc3c2[C@H]1Cc1ccc(O)c(O)c1-3 | nt | 4 | nt | 77* | nt | nt | 66*
c1ccc(Nc2ccc(Nc3ccccc3)cc2)cc1 | 9 | -11 | 4 | 56* | 26 | 10 | 43*
CC(=O)Nc1ccc(S(=O)(=O)N2Cc3ccccc3-n3nncc3C2)cc1 | -3 | nt | -5 | 0 | 1 | 1 | nt
COc1ccc(OC)c(N2C(=O)NC(=O)/C(=C/c3ccc([N+](=O)[O-])s3)C2=O)c1 | 28* | -11 | -25 | 48* | -40 | 0 | 43* | PRMT1 inh conf=58*
